To fix the notation:
B1: Osa-1-4 twister ribozyme (parent)
chain: CCGCCUAACACUGCCAAUGCCGGUCCCAAGCCCGGAUAAAAGUGGAGGGGGCGG

The variants in this data set derive from B1. Kind of data set: self-cleavage, relative activity (ratio to wild type); higher = more cleavage; co-transcriptional. The gist of the method:
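The 48 positions downstream of the cleavage site in a 54-nucleotide Oryza sativa twister ribozyme template were synthesised at 97 % wild-type base and 1 % of each other base. The template was transcribed in vitro at 37 °C for 2 h, with self-cleavage allowed during transcription. Reads with or without upstream sequence after deep sequencing marked cleavage status, and relative activity is fraction cleaved normalised to wild type.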
On to G23U G53U, for which the self-cleavage stood at 0.06. To G23U G53A belongs 0.06; to G23U G53C, 0.03. As for G23U G34U, the self-cleavage was 0.05. As for G23U G34C, the self-cleavage was found to be 0.04.

As to G23U G34A, the self-cleavage was 0.04. The result for G23C G44C reads 0.04. The result for G23C G44U reads 0.04; that for G23C G44A, 0.04; that for G23A G34U, 0.07. As to G23A G34A, the self-cleavage was determined as 0.11. The result for G23A G34C reads 0.07; that for G23A G51U, 0.08.

Turning to G23A G51A, the self-cleavage was 0.09. To G23A G51C belongs 0.07; to G23C G51C, 0.03; to G23C G51U, 0.03.

Take G23C G51A: the self-cleavage came out at 0.05.

Turning to U24A, the self-cleavage was determined as 0.42. Consider G23U U24G, for which the self-cleavage was found to be 0.02. The result for G23U U24C reads 0.03; that for G23U U24A, 0.04; that for G23U U18G, 0.14. To G23U U18A belongs 0.1; to G23U U18C, 0.1.

Consider G23C U12G, for which the self-cleavage amounted to 0.04. To G23C U12C belongs 0.04.

Turning to G23C U12A, the self-cleavage was 0.04. The result for G23U reads 0.18. The result for G23C reads 0.05; that for G23U G30C, 0.03. To G23U G30A belongs 0.02.

On to G23U G30U, for which the self-cleavage was determined as 0.02.

With G23C U18C, the self-cleavage was 0.14. For G23C U18G, the self-cleavage amounted to 0.06.

With G23C U18A, the self-cleavage came out at 0.06.

G23A G53A: the self-cleavage turned out to be 0.15. To G23A G53C belongs 0.06; to G23A G53U, 0.11. To G23U U12G belongs 0.05; to G23U U12C, 0.04; to G23U U12A, 0.05. To G23U G49U belongs 0.03; to G23U G49A, 0.03; to G23U G49C, 0.03. For G23C G35A, the self-cleavage is 0.04. The result for G23C G35C reads 0.06. The result for G23C G35U reads 0.04; that for G23C G53U, 0.04. With G23C G53A, the self-cleavage was 0.04. Take G23C G53C: the self-cleavage came to 0.02. To G23U U43A belongs 0.04. The result for G23U U43G reads 0.07.

As to G23U U43C, the self-cleavage is 0.04. The result for G23U G51U reads 0.04. To G23U G51A belongs 0.05; to G23U G51C, 0.04. In the case of G23A G47C, the self-cleavage amounted to 0.06. The result for G23A G47U reads 0.06; that for G23A G47A, 0.07. To G23A G48U belongs 0.05. To G23A G48A belongs 0.05; to G23A G48C, 0.06. Turning to G23A G45A, the self-cleavage was 0.05. To G23A G45C belongs 0.05; to G23A G45U, 0.06; to G23A U12G, 0.07.

In the case of G23A U12C, the self-cleavage is 0.08. To G23A U12A belongs 0.1.

For the variant G23C G42U, the self-cleavage worked out at 0.02. The result for G23C G42A reads 0.05; that for G23C G42C, 0.05. The result for G23A G30U reads 0.04; that for G23A G30C, 0.04; that for G23A U24C, 0.05.

For G23A U24A, the self-cleavage was determined as 0.09.

For G23A U24G, the self-cleavage was 0.02. To G23A G35A belongs 0.14; to G23A G35C, 0.08; to G23A G35U, 0.13. To G23A G50C belongs 0.14.

In the case of G23A G50U, the self-cleavage stood at 0.3. To G23A G50A belongs 0.23; to G23C U43G, 0.06.

Take G23C U43C: the self-cleavage came to 0.05.

For G23C U43A, the self-cleavage was 0.05. To G23A G42U belongs 0.05; to G23A G42C, 0.07.

G23A G42A: the self-cleavage amounted to 0.08. Consider G23U G48A, for which the self-cleavage amounted to 0.02.

In the case of G23U G48C, the self-cleavage was 0.03. To G23U G48U belongs 0.03; to G23C G34U, 0.04. To G23C G34C belongs 0.04; to G23C G34A, 0.06. To G23C G54U belongs 0.06.

With G23C G54C, the self-cleavage is 0.05. To G23C G54A belongs 0.06.

Take G23U G35A: the self-cleavage was determined as 0.04.

For G23U G35C, the self-cleavage worked out at 0.05.

For the variant G23U G35U, the self-cleavage was found to be 0.05.

For G23C G48U, the self-cleavage was found to be 0.02.

On to G23C G48C, for which the self-cleavage was 0.02. To G23C G48A belongs 0.02; to G23A G54C, 0.21; to G23A G54U, 0.41.

With G23A G54A, the self-cleavage came to 0.2. The result for G23A U43A reads 0.1. To G23A U43G belongs 0.09; to G23A U43C, 0.09; to G23U G47U, 0.04. The result for G23U G47A reads 0.03; that for G23U G47C, 0.03. Take G23U U37A: the self-cleavage was 0.14. The result for G23U U37G reads 0.19; that for G23U U37C, 0.16. G23A U18A: the self-cleavage worked out at 0.59. As for G23A U18C, the self-cleavage is 0.49. In the case of G23A U18G, the self-cleavage turned out to be 0.38. The result for G23U G45C reads 0.03. The result for G23U G45U reads 0.03; that for G23U G45A, 0.04; that for G23C G49U, 0.03.

With G23C G49C, the self-cleavage worked out at 0.02.

With G23C G49A, the self-cleavage stood at 0.03. The result for G23C G30U reads 0.02. Regarding G23C G30A, the self-cleavage worked out at 0.02. On to G23C G30C, for which the self-cleavage worked out at 0.02.

On to G23U G50A, for which the self-cleavage turned out to be 0.05. To G23U G50C belongs 0.05; to G23U G50U, 0.06; to G23A G44C, 0.27. The result for G23A G44A reads 0.15; that for G23A G44U, 0.18; that for G23C G47C, 0.03.

As to G23C G47A, the self-cleavage was determined as 0.03. To G23C G47U belongs 0.03. The result for G23A G49C reads 0.05; that for G23A G49A, 0.06; that for G23A G49U, 0.06. The result for G23U G44A reads 0.04; that for G23U G44U, 0.06.

For the variant G23U G44C, the self-cleavage was found to be 0.05. Consider G23U G42A, for which the self-cleavage came out at 0.05. For G23U G42U, the self-cleavage came to 0.04. Consider G23U G42C, for which the self-cleavage was 0.03. To G23C U24C belongs 0.04; to G23C U24G, 0.01. The result for G23C U24A reads 0.03. The result for G23C G50A reads 0.04; that for G23C G50C, 0.04. On to G23C G50U, for which the self-cleavage is 0.05. To G23A U37A belongs 0.77; to G23A U37C, 0.72; to G23A U37G, 0.78.

As for G23U G54A, the self-cleavage was found to be 0.09. Turning to G23U G54U, the self-cleavage came to 0.2.

On to G23U G54C, for which the self-cleavage amounted to 0.08. For the variant G23C G45U, the self-cleavage came to 0.03. Regarding G23C G45C, the self-cleavage worked out at 0.03. To G23C G45A belongs 0.04; to U24A U37C, 0.28; to U24A U37G, 0.49. The result for U24A U37A reads 0.34; that for G23C U37A, 0.04.

With G23C U37G, the self-cleavage stood at 0.05. The result for G23C U37C reads 0.07.

The values are drawn from the RNAGym collection of RNA variant scans (doi:10.1002/anie.201605470).
